Tests used:
P-gp [1] = experiment: Efflux ratio in P-gp expressing MDCK cells; assay type: ADME, cell-based, Canis lupus familiaris; conditions: dog, MDCK-MDR1
[2] = Dissociation constant, pKa of the compound; assay type: physicochemical
P-gp [3] = experiment: Permeability in P-gp expressing MDCK cells; assay type: ADME, cell-based, Canis lupus familiaris; conditions: dog, MDCK-MDR1; read-out: permeability
Brain = experiment: Drug level in brain of PDAPP (V717F) transgenic mouse at 100 mg/kg, sc; assay type: ADME, organism-based; conditions: in vivo, read-out: Drug uptake
Method in brief: (§1)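 Brain and plasma samples from PDAPP mice dosed subcutaneously were homogenized (brain) and mixed with methanol/acetonitrile (1:1, v/v) containing internal standard to precipitate protein. After centrifugation, supernatant was diluted 4-fold with water/methanol (1:1, v/v). Drug was quantified against calibration standards by LC–MS/MS on a C18 column.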

Plasma = experiment: Plasma concentration in PDAPP (V717F) transgenic mouse at 100 mg/kg, sc; assay type: ADME, organism-based; conditions: in vivo; method in brief: as §1
[4] = Drug metabolism in mouse microsomes; assay type: ADME, Microsome

SMILES | efflux ratio (P-gp [1]) | pKa [2] | Papp (P-gp [3]) | concentration (Brain) | concentration (Plasma) | Drug metabolism [4]
Cl.NC1=NC2CCC(NC(=O)c3cccc(Cl)c3)CC2CS1 (stereo not given) | 10 | 9.7 | 2.9 ×10⁻⁶ cm/s |  |  | 
Cl.NC1=N[C@]23CC[C@H](NC(=O)c4cccc(Cl)c4)C[C@@H]2[C@@H](COC3)S1 | 8.5 | 9 | 2.2 ×10⁻⁶ cm/s |  |  | 
NC1=NC2CCC(OC(=O)c3cccc(Cl)c3)CC2CS1.O=C(O)C(F)(F)F (stereo not given) | 2.7 |  | 7.2 ×10⁻⁶ cm/s |  |  | 
NC1=NC2CCC(NC(=O)c3cccc(Cl)c3)CC2CS1 (stereo not given) |  |  |  | 0.75 µM | 9.3 µM | metabolite_notdetected
NC1=N[C@]23CC[C@H](NC(=O)c4cccc(Cl)c4)C[C@@H]2[C@@H](COC3)S1 |  |  |  | 0.61 µM | 6.7 µM | metabolite_notdetected
NC1=NC23CCC(NC(=O)c4cccc(Cl)c4)CC2(COC3)CS1 (racemic) |  | 8.2 |  |  |  | 

— ChEMBL document CHEMBL3585284, “Preparation and biological evaluation of conformationally constrained BACE1 inhibitors” (Bioorg Med Chem, 2015)
